Measured values taken from ChEMBL document CHEMBL5705892, “MK-2206, an allosteric Akt inhibitor, enhances antitumor efficacy by standard chemotherapeutic agents or molecular targeted drugs in vitro and in vivo” (Mol Cancer Ther, 2010).
The source made the active and inactive calls. No cut-off for these calls is given here.

Experiments:
A-431 = assay: Antiproliferative activity against human A-431 cells assessed as reduction in cell proliferation measured after 72 hrs by celltiter-glo assay; assay type: functional, cell-based; settings: A-431, 72 h
Outline: (§1)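 Cells in RPMI 1640 with 10% heat-inactivated FBS at 37°C and 5% CO₂ were seeded at 2 to 3 × 10³ per well. […] Growth was read as cellular ATP by CellTiter-Glo.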

NCI-H1299 [1] = assay: Antiproliferative activity against human NCI-H1299 cells assessed as reduction in cell proliferation measured after 72 hrs by celltiter-glo assay; assay type: functional, cell-based; settings: NCI-H1299, 72 h; outline: as §1
NCI-N87 [2] = assay: Antiproliferative activity against human NCI-N87 cells assessed as reduction in cell proliferation measured after 72 hrs by celltiter-glo assay; assay type: functional, cell-based; settings: NCI-N87, 72 h; outline: as §1
NCI-H23 = assay: Synergistic antiproliferative activity against human NCI-H23 cells assessed as combination index at ED50 measured after 72 hrs in presence of erlotinib by celltiter-glo assay; assay type: functional
NCI-H460 [3] = assay: Synergistic antiproliferative activity against human NCI-H460 cells assessed as combination index at ED50 measured after 72 hrs in presence of erlotinib by celltiter-glo assay; assay type: functional
NCI-H1299 [4] = assay: Synergistic antiproliferative activity against human NCI-H1299 cells assessed as combination index at ED75 measured after 72 hrs in presence of erlotinib by celltiter-glo assay; assay type: functional
NCI-H460 [5] = assay: Synergistic antiproliferative activity against human NCI-H460 cells assessed as combination index at ED90 measured after 72 hrs in presence of erlotinib by celltiter-glo assay; assay type: functional
HCC70 [6] = assay: Synergistic antiproliferative activity against human HCC70 cells assessed as combination index at ED90 measured after 72 hrs in presence of lapatinib by celltiter-glo assay; assay type: functional
Outline: (§2)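 Cells grown in RPMI 1640 with 10% heat-inactivated FBS at 37°C, 5% CO₂. Seeded at 2 to 3 × 10³ per well; drugs added 24 h later. […] Viability read as cellular ATP by CellTiter-Glo. CI calculated by Chou–Talalay from median-effect plots at ED50, ED75 and ED90.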

[7] = target: RAC-alpha serine/threonine-protein kinase (Homo sapiens) (UniProt P31749); assay: Inhibition of AKT in human HCC827 cells assessed as reduction in GSK3alpha/beta phosphorylation at S21/S9 residues at 5 umol/L measured after 5 hrs in presence of erlotinib by Western blot analysis; assay type: cell-based; settings: dose 5.0 µmol/L
Sequence of RAC-alpha serine/threonine-protein kinase (Homo sapiens) (P31749 whole entry): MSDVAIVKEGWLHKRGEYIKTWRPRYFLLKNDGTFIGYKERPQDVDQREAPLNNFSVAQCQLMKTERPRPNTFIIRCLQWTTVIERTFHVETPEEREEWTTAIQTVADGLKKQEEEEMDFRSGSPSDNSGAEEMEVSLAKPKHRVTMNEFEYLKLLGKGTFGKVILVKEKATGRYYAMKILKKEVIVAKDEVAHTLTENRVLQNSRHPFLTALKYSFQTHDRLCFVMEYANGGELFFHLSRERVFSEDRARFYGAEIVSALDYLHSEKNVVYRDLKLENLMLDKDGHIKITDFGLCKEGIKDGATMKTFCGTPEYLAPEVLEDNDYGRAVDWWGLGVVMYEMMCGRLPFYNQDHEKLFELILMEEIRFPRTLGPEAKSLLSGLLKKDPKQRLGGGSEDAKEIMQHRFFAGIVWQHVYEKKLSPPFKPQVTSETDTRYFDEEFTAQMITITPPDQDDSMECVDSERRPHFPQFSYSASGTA

[8] = target: RAC-alpha serine/threonine-protein kinase (Homo sapiens) (UniProt P31749); assay: Inhibition of AKT in human HCC827 cells assessed as reduction in S6 phosphorylation at S240/S244 residues at 5 umol/L measured after 5 hrs in presence of erlotinib by Western blot analysis; assay type: cell-based; settings: dose 5.0 µmol/L
NCI-H292 = assay: Antitumor activity against human NCI-H292 cells xenografted in CD-1 mouse assessed as tumor growth suppression at 360 mg/kg, po administered once a week for 2 weeks and measured twice a week during compound dosing by caliper method; assay type: functional, organism-based
Outline: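 Female CD1-nude mice carried s.c. NCI-H292 cells in Matrigel/PBS and were randomized at 0.2 cm³, n = 5. […] MK-2206 (30% Captisol) was given 2 h later at 120 mg/kg po on days 0, 2, 4, 7, 9, 11, or at 360 mg/kg on days 0 and 7. Control received vehicle. Caliper volume twice weekly.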

HCC1954 = assay: Synergistic antiproliferative activity against lapatinib pretreated human HCC1954 cells assessed as combination index at ED50 measured after 72 hrs by celltiter-glo assay; assay type: functional
NCI-N87 [9] = assay: Synergistic antiproliferative activity against human NCI-N87 cells assessed as combination index at ED50 measured after 96 hrs in presence of lapatinib by celltiter-glo assay; assay type: functional
NCI-N87 [10] = assay: Synergistic antiproliferative activity against human NCI-N87 cells assessed as combination index at ED90 treated 24 hrs prior to lapatinib and measured after 72 hrs by celltiter-glo assay; assay type: functional; settings: time 96 hrs
HCC70 [11] = assay: Synergistic antiproliferative activity against lapatinib pretreated human HCC70 cells assessed as combination index at ED90 measured after 72 hrs by celltiter-glo assay; assay type: functional
[12] = target: RAC-alpha serine/threonine-protein kinase (Homo sapiens) (UniProt P31749); assay: Inhibition of AKT phosphorylation at S473 residue in human HCC70 cells at 1 umol/L measured after 3 to 24 hrs by Western blot analysis; assay type: cell-based; settings: dose 1.0 µmol/L, time 3-24 hrs
Outline: (§3)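 HCC70 cells at ~70% confluence were exposed to 10 µmol/L lapatinib, 1 µmol/L MK-2206, or both, for 0, 3, 6, 12 or 24 h. Lysates were prepared in Triton X-100/Tris buffer (pH 7.5) with protease and phosphatase inhibitors. Immunoblots after SDS-PAGE and nitrocellulose transfer were probed for pAkt and pS6.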

[13] = target: RAC-alpha serine/threonine-protein kinase (Homo sapiens) (UniProt P31749); assay: Inhibition of AKT in human HCC70 cells assessed as reduction in S6 phosphorylation at S240/S244 residues at 1 umol/L by Western blot analysis; assay type: cell-based; settings: dose 1.0 µmol/L, time 3-24 hrs; outline: as §3
MCF7 = assay: Synergistic antiproliferative activity against human MCF7 cells assessed as combination index at ED50 measured after 72 hrs in presence of docetaxel by celltiter-glo assay; assay type: functional; outline: as §2
MDA-MB-453 = assay: Synergistic antiproliferative activity against human MDA-MB-453 cells assessed as combination index at ED75 measured after 72 hrs in presence of docetaxel by celltiter-glo assay; assay type: functional; outline: as §2
A2780 [14] = assay: Synergistic antiproliferative activity against human A2780 cells assessed as combination index at ED50 measured after 72 hrs in presence of carboplatin by celltiter-glo assay; assay type: functional
Outline: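 Cells were seeded at 2–3 × 10³ per well in RPMI 1640 with 10% FBS. At 24 h, MK-2206 and the partner drug were added simultaneously at constant concentration ratios spanning each agent's IC₅₀, for 72 h. Growth was read as cellular ATP by CellTiter-Glo. CI was taken from median-effect plots of each agent alone and in combination (Chou–Talalay), at ED₅₀, ED₇₅ and ED₉₀.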

NCI-H460 [15] = assay: Synergistic antiproliferative activity against human NCI-H460 cells assessed as combination index at ED75 measured after 72 hrs in presence of doxorubicin by celltiter-glo assay; assay type: functional
A2780 [16] = assay: Induction of apoptosis in human A2780 cells assessed as increase in caspase-3/7 activity at 0.0625 to 1 uM incubated for 24 hrs prior to addition of carboplatin and measured after 24 hrs by caspase-glo 3/7 assay; assay type: functional, cell-based; settings: dose 0.0625-1 µM
NCI-H1703 = assay: Synergistic antiproliferative activity against human NCI-H1703 cells assessed as combination index at ED25 to ED90 measured after 72 hrs in presence of gemcitabine by celltiter-glo assay; assay type: functional
UMC-11 = assay: Synergistic antiproliferative activity against human UMC-11 cells assessed as combination index at ED25 to ED90 measured after 72 hrs in presence of gemcitabine by celltiter-glo assay; assay type: functional
NCI-H1993 = assay: Induction of apoptosis in human NCI-H1993 cells assessed as fold induction of capsase-3/7 activity measured after 24 to 48 hrs in presence of carboplatin by caspase-glo 3/7 assay; assay type: functional; settings: time 24-48 hrs
NCI-H661 [17] = assay: Induction of apoptosis in human NCI-H661 cells assessed as fold induction of capsase-3/7 activity measured after 24 to 48 hrs in presence of carboplatin by caspase-glo 3/7 assay; assay type: functional; settings: time 24-48 hrs
NCI-H661 [18] = assay: Induction of apoptosis in human NCI-H661 cells assessed as fold induction of capsase-3/7 activity measured after 24 to 48 hrs in presence of gemcitabine by caspase-glo 3/7 assay; assay type: functional; settings: time 24-48 hrs

`Cl.NC1(c2ccc(-c3nc4ccn5c(=O)[nH]nc5c4cc3-c3ccccc3)cc2)CCC1` showed an IC50 (A-431) of 5.5 µM, an IC50 (NCI-H1299 [1]) of 27 µM and an IC50 (NCI-N87 [2]) of 1600 nM. For the same molecule, the CI50 (NCI-H23) was 0.32, the CI50 (NCI-H460 [3]) was 0.34 and the CI75 (NCI-H1299 [4]) was 0.31. For the same molecule, the CI90 (NCI-H460 [5]) was 0.17, the CI90 (HCC70 [6]) was 0.2 and the inhibition [7] was “Active”. The inhibition [8] was “Active”, the Activity (NCI-H292) was “Active” and the CI50 (HCC1954) was 0.18. It also gave a CI50 (NCI-N87 [9]) of 0.18, a CI90 (NCI-N87 [10]) of 0.18 and a CI90 (HCC70 [11]) of 0.18. For the same molecule, the inhibition [12] was “Active”, the inhibition [13] was “Dose-Dependent Effect” and the CI50 (MCF7) was 0.7. The CI75 (MDA-MB-453) was 0.6, the CI50 (A2780 [14]) was 0.49 and the CI75 (NCI-H460 [15]) was 0.18. The Activity (A2780 [16]) was “inactive”, the CI (NCI-H1703) was 0.43 and the CI (UMC-11) was 0.53. For the same molecule, the “fold change (FC)” value (NCI-H1993) was 1.2, the “fold change (FC)” value (NCI-H661 [17]) was 2 and the “fold change (FC)” value (NCI-H661 [18]) was 1.3.
